High-throughput results as filed in PubChem.
This is a sample that favours compounds with a hit; in the whole collection about 2.3% have one here.
UCH37 inh – inhibitors of human deubiquitinating enzyme UCH37. purified proteasome/UCH37, Ub-AMC cleavage fluorescence. inhibition, % (concentration not given with the values). actives 0.33% (n = 330,000). AID 588478;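 active = mean inhibition over replicate wells above about 20%, limit read from the data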;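 note: 0% = compound-free wells with enzyme and 100% = wells lacking proteasome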
Target sequence (Q9Y5K5 whole entry, looked up): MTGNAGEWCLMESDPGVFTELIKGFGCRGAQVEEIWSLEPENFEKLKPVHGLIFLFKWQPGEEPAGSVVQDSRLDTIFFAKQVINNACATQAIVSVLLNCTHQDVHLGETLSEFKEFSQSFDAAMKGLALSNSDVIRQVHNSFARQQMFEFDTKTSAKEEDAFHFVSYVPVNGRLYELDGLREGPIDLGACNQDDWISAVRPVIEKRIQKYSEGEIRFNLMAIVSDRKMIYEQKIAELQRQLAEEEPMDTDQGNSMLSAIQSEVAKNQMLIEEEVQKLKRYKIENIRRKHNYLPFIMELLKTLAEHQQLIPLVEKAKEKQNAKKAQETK
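assay system = human UCH37 enzyme supplied as purified proteasome complex | amount = proteasome at 0.15 nM in the dispensed enzyme solution | schedule = 30 min compound-proteasome preincubation then 25 min substrate reaction, room temperature | measured by = fluorescence, ex 355 nm, em 460 nm | benchmarks = no-proteasome wells (full inhibition) and compound-free wells (no inhibition)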
CTSL1 counter – blocks F. hepatica cathepsin L1 in PFM18AAP counter-screen | actives 0.49% (n = 300,000) | inhibition, % at 5.96 µM | recombinant F. hepatica cathepsin L1, Z-Leu-Arg-MCA fluorescence;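 active = inhibition above the mean of all tested compounds plus 3 SD, set per screening campaign, cut at about 17% in these data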;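 note: 0% = plate median of test compound wells and 100% = 1 µM Z-Phe-Ala-diazomethylketone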
PP1 inh – PP1-alpha (human) inhibition in PP5 counter-screen. P62136. purified PP1alpha, OMFP fluorescence. AID 2235. inhibition, % at 6.7 µM. actives 0.9% (n = 320,000);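 active = inhibition above the mean inhibition of all tested compounds plus 3 SD, computed separately for each screening campaign, cut at about 15% in these data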
Target sequence (P62136 whole entry, looked up): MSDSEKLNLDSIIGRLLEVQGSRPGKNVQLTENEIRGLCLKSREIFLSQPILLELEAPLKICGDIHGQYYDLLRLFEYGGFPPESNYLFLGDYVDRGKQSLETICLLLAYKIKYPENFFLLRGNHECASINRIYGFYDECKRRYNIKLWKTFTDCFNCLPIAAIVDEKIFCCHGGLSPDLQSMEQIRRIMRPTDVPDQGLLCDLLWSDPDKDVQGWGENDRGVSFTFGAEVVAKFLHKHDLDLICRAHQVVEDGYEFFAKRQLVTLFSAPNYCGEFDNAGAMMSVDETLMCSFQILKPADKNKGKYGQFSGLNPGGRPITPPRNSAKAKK
PREPL inh – inhibitors of human prolyl oligopeptidase-like enzyme PREPL | Q4J6C6 | recombinant PREPL, fluorescence polarization activity-based probe | inhibition, % at 5.96 µM | actives 0.68% (n = 320,000); in the data active = inhibition above about 43%;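 note: 0% = enzyme with DMSO and 100% = wells lacking enzyme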
PP5 primary – blocks human protein phosphatase 5 activity; inhibition, % at 6.7 µM; purified PP5c, OMFP substrate fluorescence; P53041; actives 0.18% (n = 320,000);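 active = inhibition above the campaign's mean inhibition across all tested compounds plus 3 SD, cut at about 9.5% in these data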;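 note: 0% = DMSO only and 100% = 100 µM cantharidin control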
UBC13 polyUb – inhibitors of human UBC13 polyubiquitin chain formation | actives 0.47% (n = 330,000) | inhibition, % at 20 µM | TR-FRET; in the data active = inhibition above about 45%, passing the limit was not always enough
Starred values were filed as active, the others as inactive; · = not tested or not shown.

SMILES | UCH37 inh | CTSL1 counter | PP1 inh | PREPL inh | PP5 primary | UBC13 polyUb
CSc1ccc(C=NNC(=O)COc2ccc(Br)cc2Cl)cc1 | -65 | · | · | · | · | ·
Cc1nc2c(ncn2-c2ccccc2)c(=O)n1NC(=O)CN1CCN(C)CC1 | 0 | -1 | -6 | -5 | 0 | 1
Cc1ccc(-c2nn(-c3ccccc3)cc2NC(=O)CCl)cc1 | 7 | 82* | 1 | 0 | 4 | 2
CC(=NNc1ccc(C(F)(F)F)cc1[N+](=O)[O-])C(C)C | 5 | · | · | · | · | ·
CCOC(=O)C1(Cc2ccccc2)CCN(Cc2cccc(OC)c2O)CC1 | 1 | 18* | 1 | 12 | -1 | 9
COc1ccc(N2C(=O)C(C)(C)C2c2c(O)ccc3ccccc23)cc1 (stereo not given) | 3 | 17* | 3 | 11 | 7 | 4
Cc1ccc2occ(C=NNC(=O)c3ccccc3C)c(=O)c2c1 | -66 | · | · | · | · | ·
Cc1ccc(Nc2nc(CSc3nnc(-c4cccnc4)n3-c3ccccc3C)cs2)cc1 | 4 | 47* | 5 | 38 | 1 | 18
CC(C)(C)OC(=O)N1CCC(NC(=O)c2nc[nH]c2C(=O)N2CCc3ccccc3C2)CC1 | 29* | · | -4 | 2 | -2 | 9
COC(=O)c1ccc(CNCC(O)COc2ccc(-c3ccccc3)cc2)cc1 (stereo not given) | 2 | -1 | 8 | -25 | 5 | 3
O=C(CNC(=O)c1ccccc1)OCC(=O)N1N=C(c2ccc(Cl)cc2)CC1c1ccco1 (stereo not given) | 2 | 20* | 4 | -111 | 1 | 13
Cc1nc2c(C(=O)NCCc3ccccc3Cl)c[nH]n2c(=O)c1Cl | -4 | 3 | 17* | 12 | 3 | -9
O=C(CC1S/C(=N/N=C/c2cccs2)NC1=O)Nc1ccc(Cl)cc1 (stereo not given) | · | 4 | 17* | -15 | 1 | -4
O=C(COc1ccc2ccccc2c1)Nc1ccc(S(=O)(=O)N2CCCCCC2)cc1 | -2 | 2 | 17* | -16 | 0 | -12
O=C(CCl)N1CCCC1c1ccc2c(c1)OCCO2 (stereo not given) | · | 75* | -4 | 2 | -1 | -3
Cc1ccc(N=Nc2c(N)nn(-c3ccccc3)c2N)cc1 | 10 | 9 | -4 | 62* | 1 | -17
Cc1ccc(NS(=O)(=O)c2cccc(C(=O)NN=Cc3ccc4c(c3)OCCO4)c2)c(C)c1 | -12 | · | · | · | · | ·
COc1ccc(C=NNC(=O)C2C(=O)NCC2c2ccccc2)cc1O (stereo not given) | 3 | · | · | · | · | ·
COc1cccc(C=NNC(=O)CCc2c(C)n[nH]c2C)c1 | 29* | · | · | · | · | ·
CON=C(CNC(=O)c1ccc(Cl)cc1Cl)c1ccc(Cl)cc1 | -2 | · | · | · | · | ·
CCOc1cc(/C=C2\SC(=O)N(CC(=O)Nc3ccccc3F)C2=O)cc([N+](=O)[O-])c1O | 23* | 10 | 1 | 3 | 5 | -89
COC(CN(C(=O)CCl)C(C(=O)NC1CCCC(C)C1C)c1ccc(C)cc1)OC (stereo not given) | 22* | 61* | 0 | 7 | 1 | 8
CCCCOc1cccc(C(=O)Nc2ccc(S(=O)(=O)Nc3nnc(CC)s3)cc2)c1 | 0 | 4 | 15* | -8 | 4 | -12
S=C(NCCN1CCOCC1)NN=Cc1c2ccccc2cc2ccccc12 | -2 | · | · | · | · | ·
CN(C)C1=NC[C@H](Cc2ccccc2)N1CCCC1CCCC1 | 0 | -4 | 3 | -1 | 0 | 23
SMILES | UCH37 inh | CTSL1 counter | PP1 inh | PREPL inh | PP5 primary | UBC13 polyUb
COc1cccc(C=NNC(=O)c2cc3cc([N+](=O)[O-])ccc3s2)c1O | 24* | · | · | · | · | ·
O=C(NC1CCCC1)C(c1ccc(F)cc1)N(Cc1ccc(Cl)cc1)C(=O)CCl (stereo not given) | 0 | 41* | -3 | 11 | -2 | -5
O=C(CCl)NN1C(=O)NC(c2ccccc2)(c2ccccc2)C1=O | 4 | 80* | -6 | 5 | 0 | -1
CC(=O)Nc1ccc(NC(=O)CSc2ncc(C(=O)Nc3ccccc3)c(=O)n2C)cc1 | -10 | -4 | 4 | 4 | 3 | 69*
Cc1ccc(C(=O)NN=C/C=C/c2ccccc2)o1 | 21* | · | · | · | · | ·
CCn1c(SCC(=O)NN=Cc2ccc(C)o2)nnc1-c1ccc(C(C)(C)C)cc1 | 7 | · | · | · | · | ·
Oc1ccc(C=Nn2c(-c3ccco3)csc2=Nc2cccnc2)c(O)c1 | 3 | · | · | · | · | ·
C#CCOCCOCCOCCNc1nc(N2CCN(C(=O)CCCCCCCCCCNC(=O)[C@H](CO)n3cc(CCCSC)nn3)CC2)nc(N2CCN(C(=O)CCCCCCCCCCNC(=O)[C@@H]([C@H](C)O)n3cc(C)nn3)CC2)n1 | · | 9 | 31* | 8 | 2 | 11
COc1ccc(/C=C2\SC(=S)N(CCCCCC(=O)Nc3cc(C)on3)C2=O)cc1OC | 3 | 2 | -1 | 4 | 1 | -12
N#CCC(=O)NN=Cc1cn(Cc2ccccc2C#N)c2ccccc12 | 6 | · | · | · | · | ·
COc1ccccc1N(/N=C1\Sc2ccccc2C1=O)C(C)=O | · | 30* | -1 | 18 | 3 | -28
NC(=O)NN=Cc1ccccc1OC(=O)c1ccccc1Br | 4 | · | · | · | · | ·
CCC1CCCCN1S(=O)(=O)c1ccc(C(=O)Nc2nnc(C3=COCCO3)o2)cc1 (stereo not given) | 1 | 0 | 17* | 0 | 2 | -23
O=C(CN(c1cccc([N+](=O)[O-])c1)S(=O)(=O)c1ccccc1)N(Cc1ccccc1)Cc1ccccc1 | 3 | 18* | 2 | -1 | -3 | 5
CCCN1CCCc2cc(CN)ccc21 | -17 | 15 | 5 | 63* | 4 | -24
Oc1ccc2oc3c(c2c1C=Nn1cnnc1)CCCC3 | 1 | · | · | · | · | ·
CC(C)[C@H](NC(=O)OCc1ccccc1)C(=O)NC(C=O)Cc1ccccc1 (stereo not given in full) | 2 | 113* | -4 | 9 | 1 | -17
CC(=NNC(=O)c1cccc2ccccc12)c1cccs1 | 6 | · | · | · | · | ·
Cc1ccsc1C=Nn1c(-c2cc(-c3ccccc3)n[nH]2)n[nH]c1=S | 4 | · | · | · | · | ·
O=[N+]([O-])c1ccc(O)c(C=Nn2cnnc2)c1 | 17 | · | · | · | · | ·
CC(/C=C/C=C/c1ccccc1)=N\NC(=O)c1cccnc1 | · | 22* | -1 | 11 | 2 | -26
COc1ccc(-c2oc(NC(=O)CSc3nncn3C)c(C#N)c2-c2ccc(OC)cc2)cc1 | -10 | 30* | 4 | 0 | 3 | -8
N#Cc1c(N(CCO)CCO)nc(N)c2c(N)nc3c(c12)CC(=O)N3CC1CCCO1 (stereo not given) | -177 | -3 | -4 | 14 | 8 | -14
O=C(O)c1ccc(Cn2c(SCc3cc(=O)n4cc(Br)ccc4n3)nc3ccsc3c2=O)cc1 | -4 | -4 | -3 | 13 | 0 | -20
Cc1ccc(C(C(=O)NC2CCCCC2)N2CCCC2)cc1 (stereo not given) | 0 | -3 | 17* | -1 | 0 | -2
CCN(CC)c1ccc(NC(=O)CN2CCN(S(=O)(=O)c3cc(Cl)ccc3OC)CC2)cc1 | 4 | 2 | 1 | 72* | 4 | -1
